Experimental data reported in ChEMBL document CHEMBL3588793, “Small molecule inhibitors of HIVgp41 N-heptad repeat trimer formation” (Bioorg Med Chem Lett, 2015).
The source made the active and inactive calls. The calls are words filed in the database; no cut-off is given here.

Columns and labels:
[1] = system: HL2/3; assay: Inhibition of HIV gp41 activity assessed as inhibition of TZM-bl and HL2/3 cell fusion at 100 uM after 6 hrs by luciferase reporter assay; assay type: cell-based; settings: Human immunodeficiency virus
In short: (§1)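 TZM-bl target cells (2.5×10^4/well) were seeded; 24 h later HL2/3 effector cells (5.0×10^4/well, […]) were added together with compound diluted in DMSO to a final 100 µM. After 6 h, Tat-driven LTR-luciferase luminescence (fusion) and cell viability were read in a combined reporter/viability kit. Six replicates; ANOVA with Tukey post hoc test against untreated co-culture.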

[2] = system: Human immunodeficiency virus; assay: Inhibition of HIVgp41 activity assessed as fluorescence intensity at 800 uM by FRET assay relative to 40 uM bithionol
[3] = Cytotoxicity against human TZM-bl cells at 100 uM; assay type: cell-based; in short: as §1
[4] = Cytotoxicity against human HL2/3 cells at 100 uM; assay type: cell-based; settings: hl2/3, 100 µM; in short: as §1
[5] = Inhibition of HIVgp41 activity assessed as inhibition of TZM-bl and HL2/3 cell fusion after 6 hrs by luciferase reporter assay; assay type: cell-based; settings: Human immunodeficiency virus 1, HL2/3, 6 h
In short: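 Dose-response runs of the TZM-bl/HL2/3 co-culture luciferase fusion assay over a range of concentrations. Viability signal was scaled to the maximal signal (fraction of maximal proliferation). Each well's fusion luminescence was divided by that fraction, background was subtracted, and values were normalized to fraction of maximal effect. IC50 was taken from curve fitting.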

Compound | Activity [1] | Activity [2] | Activity [3] | Activity [4] | IC50 [5] [µM]
CCn1c(SCC(=O)N/N=C/c2cccc(Oc3ccccc3)c2)nnc1-c1ccc(OC)cc1 | Active | inactive | Non-toxic | Non-toxic | 56.7
COc1ccc(-c2cc(C(=O)NCc3ccc(Cl)cc3)n[nH]2)cc1S(=O)(=O)N1CCOCC1 | Active | inactive | Non-toxic | Non-toxic | 58.6
